Assay outcomes deposited in PubChem BioAssay by several laboratories.
XBP1 UPR activ = activators of adaptive arm of unfolded protein response (XBP1). CHO-XBP1 luciferase reporter, IRE1-XBP1 UPR activation, luminescence; percent of tunicamycin response, DMSO as zero. activation, % at 20 µM. 330,000 compounds, 0.33% hits;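 active = versus positive control, 20 µM dose yields 30% or more activation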;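 note: 100% = tunicamycin at 10 µg/mL and 0% = DMSO only wells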
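Test system: CHO-XBP1 luciferase reporter cells | Buffer or medium: Serum-containing F12 medium, 10% FBS | Schedule: 6 h compound exposure at 37 °C, 5% CO2 | Detection: Steady-Glo luciferase glow luminescence, 10 min after reagent addition | Read-out basis: Activation, % of tunicamycin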
PvdQ inh = blocks Pseudomonas aeruginosa PvdQ acylase activity; AID 488965; inhibition, % at 10 µM; purified PvdQ acylase, fluorescence plate reader; 340,000 compounds, 0.063% hits; in the data active = inhibition above about 30%, passing the limit was not always enough;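 note: 0% = vehicle neutral wells and 100% = reference inhibitor wells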
CHOP inh = CHOP inhibition in unfolded protein response. CHO-K1 CHOP-promoter luciferase, tunicamycin-induced, 15-18 h. inhibition, % at 10 µM. 220,000 compounds, 3.8% hits;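 active = compounds that reduced the stress-induced luciferase reporter signal by more than about 70% of percent inhibition, limit read from the data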;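 note: 0% = tunicamycin plus vehicle and 100% = wells without tunicamycin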
UPR CHOP act = apoptotic UPR (CHOP) activation. CHO-CHOP luciferase reporter, luminescence; percent of tunicamycin response over DMSO baseline. 330,000 compounds, 0.34% hits. activation, % at 10 µM;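 active = at 10 µM dose, activation of 40% or more, normalized to positive control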;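 note: 100% = tunicamycin at 10 µg/mL and 0% = DMSO alone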
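assay system = CHO CHOP reporter cells | amount = 500 CHO-CHOP cells per well | buffer or medium = F12 with 10% FBS | incubation = 16-18 h cell attachment, then 6 h compound exposure, 37 °C | detection = luminescence read with Steady-Glo | read-out = percent activation relative to tunicamycin control | controls = tunicamycin high control, DMSO low control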
CHOP confirm = confirmation of CHOP induction inhibitors | shares compounds with CHOP inh | CHO-CHOP promoter luciferase reporter, tunicamycin-induced, luminescence | inhibition, % at 10 µM | 2,100 compounds, 45% hits;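 active = mean of three repeat readings of reporter signal inhibition above a set limit, cut at about 70% in these data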;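 note: 0% = tunicamycin plus vehicle and 100% = wells lacking tunicamycin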
Starred values were filed as active, the others as inactive. This is one part of a sample in which hits are shown more often than they occur.

What do the screens show for `CC(CCc1ccccc1)NC(=O)COC(=O)C1CCC(C(C)(C)C)CC1` (centres undefined)?
XBP1 UPR activ: -1.5; PvdQ inh: -8.2; CHOP inh: 36.4; UPR CHOP act: -0.7

What do the screens show for `COCCCN1C(=O)c2[nH]nc(-c3ccccc3O)c2C1c1cccc(Cl)c1` (centres undefined)?
XBP1 UPR activ: 1.6; PvdQ inh: -2.8; UPR CHOP act: -1.9

Results for O=C(NC1CC1)c1cc(Cl)ccc1[N+](=O)[O-] ?
XBP1 UPR activ: -1.3; PvdQ inh: 9.3; CHOP inh: 7.9; UPR CHOP act: -1.0

What do the screens show for `Cc1nn(C)c(C)c1NC(=O)CSc1nc(C2CC2)nc2c1cnn2-c1ccccc1`?
XBP1 UPR activ: 0.8; PvdQ inh: -9.2; CHOP inh: 102.3*; UPR CHOP act: 1.5; CHOP confirm: 30.2

How did COc1ccccc1C(CNC(=O)C1CC(=O)N(Cc2ccccc2)C1)N1CCCC1 (centres undefined) do in these assays?
XBP1 UPR activ: 0.2; PvdQ inh: -12.1; UPR CHOP act: -2.0

What do the screens show for `CC(NC(=S)NCc1ccc(F)cc1)C12CC3CC(CC(C3)C1)C2` (centres undefined)?
XBP1 UPR activ: -0.9; PvdQ inh: -4.0; CHOP inh: -21.3; UPR CHOP act: 0.0

How did CN1CCN(CC(=O)N2CCn3c4c(c5cc(C6CCCCC6)ccc53)CCCC42)CC1 (centres undefined) do in these assays?
XBP1 UPR activ: 26.2; PvdQ inh: -15.7; UPR CHOP act: 9.1; CHOP confirm: 131.9*

Results for CCOc1ccccc1C(=O)Nc1nn[nH]n1 ?
XBP1 UPR activ: -2.4; PvdQ inh: -9.3; CHOP inh: 26.0; UPR CHOP act: 0.3

How did COc1ccccc1NCC(=O)N/N=C(\C)c1ccc(Br)s1 do in these assays?
XBP1 UPR activ: 0.2; PvdQ inh: 8.8; CHOP inh: 98.2*; UPR CHOP act: 1.9; CHOP confirm: 39.9

What do the screens show for `CCn1ncc(Cl)c1C(=O)Nc1cc(Cl)ccc1Cl`?
XBP1 UPR activ: -0.1; PvdQ inh: -10.8; CHOP inh: 99.7*; UPR CHOP act: -3.6; CHOP confirm: 17.3

Results for COc1ccc(-c2cc(C3CCN(Cc4cccc(C(F)(F)F)c4)CC3)[nH]n2)cc1 ?
XBP1 UPR activ: -1.0; PvdQ inh: -2.7; CHOP inh: 105.9*; UPR CHOP act: -3.9; CHOP confirm: 103.6*

How did COc1ccc(O)c(/C=N/Nc2nc(C)cc(-c3ccccc3)n2)c1 do in these assays?
XBP1 UPR activ: -1.6; PvdQ inh: -4.2; UPR CHOP act: 6.3

Results for COc1cc(-c2nc3ccc4ccccc4c3c3c2CCC3)cc(OC)c1O ?
XBP1 UPR activ: -3.0; PvdQ inh: -15.7; CHOP inh: 102.5*; UPR CHOP act: 1.0; CHOP confirm: 106.3*

How did CC1CCN(c2nc3ccc(C(=O)NCCCN4CCCCC4)cc3s2)CC1 do in these assays?
XBP1 UPR activ: 2.7; PvdQ inh: -18.0; UPR CHOP act: -0.4

What do the screens show for `CCOC(=O)c1c(C)n(-c2ccc(F)cc2)c2ccc(O)cc12`?
XBP1 UPR activ: -0.1; PvdQ inh: -5.2; UPR CHOP act: 2.3

Results for O=C(N/N=C/c1ccc(O)c2ncccc12)c1cccc(Br)c1 ?
XBP1 UPR activ: 0.9; PvdQ inh: -18.7; CHOP inh: 105.3*; UPR CHOP act: 1.5; CHOP confirm: 37.8

What do the screens show for `CCC(CO)n1c(=S)[nH]c2cc(OC)c(OC)cc2c1=O` (centres undefined)?
XBP1 UPR activ: 1.3; PvdQ inh: 1.1; CHOP inh: -31.5; UPR CHOP act: 0.2

How did O=C(Cc1ccccc1)NC(=S)Nc1cccc(C(F)(F)F)c1 do in these assays?
XBP1 UPR activ: -0.6; PvdQ inh: -10.8; CHOP inh: 107.7*; UPR CHOP act: -0.9; CHOP confirm: 101.5*

How did CCOc1cccc(/C=C2/NC(=O)N(CC(=O)Nc3cccc(C)c3)C2=O)c1O do in these assays?
XBP1 UPR activ: -0.9; PvdQ inh: 11.0; CHOP inh: 103.8*; UPR CHOP act: 0.0; CHOP confirm: -57.8

What do the screens show for `CCN(CC)S(=O)(=O)c1cccc(N=Nc2sc(N)nc2C)c1`?
XBP1 UPR activ: -3.2; PvdQ inh: -4.3; UPR CHOP act: 2.2

How did COc1ccc(/C=N/Nc2nc(N3CCCCC3)nc(N3CCCCC3)n2)cc1[N+](=O)[O-] do in these assays?
XBP1 UPR activ: -3.0; PvdQ inh: -6.0; CHOP inh: 22.3; UPR CHOP act: -0.3

How did COc1cc(C(=O)O/N=C2\C=CC(=O)C(C)=C2)cc(OC)c1OC do in these assays?
XBP1 UPR activ: -7.7; PvdQ inh: -14.2; CHOP inh: 107.8*; UPR CHOP act: -1.9; CHOP confirm: 98.6*

Results for CC1CCCN(S(=O)(=O)c2ccc(C(=O)Nc3nnc(-c4ccccc4Cl)o3)cc2)C1 (centres undefined) ?
XBP1 UPR activ: 4.8; PvdQ inh: -0.7; CHOP inh: 98.4*; UPR CHOP act: 3.1; CHOP confirm: 34.5

Results for CC(C)(C)OC(=O)CNC(=O)c1[nH]cnc1C(=O)Nc1ccc(Cl)cc1 ?
XBP1 UPR activ: -0.7; PvdQ inh: 2.6; CHOP inh: 100.2*; UPR CHOP act: -1.1; CHOP confirm: 76.6*

What do the screens show for `CCCc1cc(=O)[nH]c(SCC(=O)Nc2sccc2C#N)n1`?
XBP1 UPR activ: -1.1; PvdQ inh: 0.7; UPR CHOP act: -0.5

Results for COc1cc(-c2nc3ccc4ccccc4c3c3c2CCC3)cc(OC)c1OC ?
XBP1 UPR activ: -1.7; PvdQ inh: -14.3; CHOP inh: 56.9; UPR CHOP act: 0.5

Results for Cc1ccc(NC(=O)CSc2nc3ccccc3c3nc(CCc4c(C)n[nH]c4C)nn23)cc1F ?
XBP1 UPR activ: 28.3; PvdQ inh: 6.2; CHOP inh: 107.7*; UPR CHOP act: 3.1; CHOP confirm: 78.6*

Results for CS(=O)(=O)c1ccccc1-c1nc(-c2cc(C(F)(F)F)cc(C(F)(F)F)c2)no1 ?
XBP1 UPR activ: -0.3; PvdQ inh: 12.1; CHOP inh: 43.6; UPR CHOP act: -0.6

Results for COc1cc(/C=C/c2nc(N)nc(-c3ccccc3O)n2)cc(OC)c1OC ?
XBP1 UPR activ: 3.8; PvdQ inh: -7.7; CHOP inh: 96.2*; UPR CHOP act: 8.8; CHOP confirm: 76.5*

How did CCOc1cc(/C=N/NC(=O)Cc2ccc(C(F)(F)F)cc2[N+](=O)[O-])c(Br)cc1OC do in these assays?
XBP1 UPR activ: 4.7; PvdQ inh: -13.3; CHOP inh: 101.3*; UPR CHOP act: -1.4; CHOP confirm: 99.6*

Results for C=C1C(=O)O[C@@H]2C[C@@H](C)[C@@H]3C=CC(=O)[C@@]3(C)[C@@H](OC(C)=O)[C@H]12 ?
XBP1 UPR activ: -8.6; CHOP inh: 107.4*; UPR CHOP act: -8.0; CHOP confirm: 120.3*

What do the screens show for `C/C(=N/NC(=O)CNc1ccc(C)cc1)c1ccc(Br)s1`?
XBP1 UPR activ: -1.7; PvdQ inh: -16.6; CHOP inh: 64.9; UPR CHOP act: -1.3
